The results in this text go back to ChEMBL document CHEMBL5532745, “Enzymatic Synthesis of Austroeupatol Esters with Enhanced Antiprotozoal Activity” (ACS Med Chem Lett, 2024).

Some results are limits rather than exact numbers.

The test system of data set [1] is Leishmania infantum. Put plainly: Antiprotozoal activity against Leishmania infantum MHOM/BR/2002/LPC-RPV promastigotes assessed as growth inhibition at 25 uM incubated for 5 days relative to control. Type of data set: functional. The following applies: 120 h, time 5 day, read-out: GI.
Data set [2] is described as follows: Cytotoxicity against African green monkey Vero cells incubated for 48 hrs by MTT assay. Type of data set: toxicity, cell-based. The following applies: chlorocebus sabaeus. In outline:
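Uninfected Vero cells exposed to compounds; viability read by MTT assay to estimate cytotoxicity for selectivity assessment.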

For data set [3], the system named is Trypanosoma cruzi. Description: Antiprotozoal activity against Trypanosoma cruzi epimastigotes assessed as growth inhibition at 25 uM incubated for 5 days relative to control. Type of data set: functional. Conditions: 120 h, time 5 day, read-out: GI.
In data set [4] the test system is Trypanosoma cruzi. Description: Antiprotozoal activity against Trypanosoma cruzi Tulahuen strain amastigotes expressing Escherichia coli beta-galactosidase cultured in Vero cells assessed as growth inhibition at 10 uM incubated for 5 days relative to control. Type of data set: functional. The following applies: 120 h, time 5 day, read-out: GI. The procedure, abridged:
(§1)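 Vero cells infected with trypomastigotes carrying β-galactosidase; intracellular parasites exposed to compounds, growth inhibition read spectrophotometrically.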

For data set [5], the system named is Trypanosoma cruzi. Description: Antiprotozoal activity against Trypanosoma cruzi Tulahuen strain amastigotes expressing Escherichia coli beta-galactosidase cultured in Vero cells assessed as growth inhibition incubated for 5 days. Type of data set: functional, organism-based. Conditions: 120 h. The procedure, abridged: as §1
The test system of data set [6] is Leishmania infantum. Description: Antiprotozoal activity against Leishmania infantum MHOM/BR/2002/LPC-RPV promastigotes assessed as growth inhibition at 25 uM incubated for 5 days. Type of data set: functional, organism-based.

On to `C=C1CC[C@@H]2[C@H](COC(=O)CCc3c[nH]c4ccccc34)[C@H](O)[C@H](O)C[C@@]2(C)[C@@H]1CCc1ccoc1`, for which the inhibition of growth at 25 µM was determined as 91.5% in the data set on Leishmania infantum [1] and 64.3% in the data set with Trypanosoma cruzi [3]. Further, the CC50 – broadly, the concentration giving 50% cytotoxicity – at 48 h in data set [2] was under 10 µM. Also, the inhibition of growth at 10 µM in the data set on Trypanosoma cruzi [4] amounted to 98.7%. Also, the 50% inhibitory concentration (IC50) (commonly the concentration at which inhibition is half-maximal) in the data set with Trypanosoma cruzi [5] amounted to 2260 nM.
As to `C=C1CC[C@@H]2[C@H](COC(=O)CCCCCCCCCCC)[C@H](OC(=O)CCCCCCCCCCC)[C@H](O)C[C@@]2(C)[C@@H]1CCc1ccoc1`, the inhibition of growth at 25 µM was found to be 2.4% with Leishmania infantum [1] and 46.8% in the data set on Trypanosoma cruzi [3]. In the data set with Trypanosoma cruzi [4], the inhibition of growth at 10 µM was found to be 4.73%.
Turning to `C=C1CC[C@@H]2[C@H](COC(=O)CCCC[C@@H]3CCSS3)[C@H](O)[C@H](O)C[C@@]2(C)[C@@H]1CCc1ccoc1`, the results for the inhibition of growth at 25 µM in the data set with Leishmania infantum [1] and in the data set with Trypanosoma cruzi [3] were 47.7% and 58.5%, respectively. Moreover, in data set [2], the CC50 at 48 h was under 10 µM. In addition, in the data set on Trypanosoma cruzi [4], the inhibition of growth at 10 µM was 95.2%. In addition, the half-maximal inhibitory concentration (IC50) with Trypanosoma cruzi [5] amounted to 2060 nM.
Take `C=C1CC[C@@H]2[C@H](CO)[C@H](O)[C@H](O)C[C@@]2(C)[C@@H]1CCc1ccoc1`: the inhibition of growth at 25 µM in the data set on Leishmania infantum [1] turned out to be 0%; with Trypanosoma cruzi [3], 24.9%. The CC50 at 48 h in data set [2] turned out to be 85.4 µM. Moreover, the inhibition of growth at 10 µM in the data set on Trypanosoma cruzi [4] is 28%. Also, the IC50 in the data set with Trypanosoma cruzi [5] was over 15000 nM.
Take `C=C1CC[C@@H]2[C@H](COC(C)=O)[C@H](O)[C@H](O)C[C@@]2(C)[C@@H]1CCc1ccoc1`: the inhibition of growth at 25 µM was 15.7% in the data set on Leishmania infantum [1] and 21.6% in the data set on Trypanosoma cruzi [3]. Moreover, the inhibition of growth at 10 µM in the data set on Trypanosoma cruzi [4] is 22.7%.
On the same counts, the results for `C=C1CC[C@@H]2[C@H](COC(=O)CCCCCCCCCCCCCCC)[C@H](O)[C@H](O)C[C@@]2(C)[C@@H]1CCc1ccoc1` are 0%, 24.9% and 2.98%.
On the same counts, the results for `C=C1CC[C@@H]2[C@H](COC(=O)CCCCCCCCCCC)[C@H](O)[C@H](O)C[C@@]2(C)[C@@H]1CCc1ccoc1` are 29.1%, 69.7% and 12.5%.
On to `C=C1CC[C@@H]2[C@H](COC(=O)CCCCCCCCCCCCCCC)[C@H](OC(=O)CCCCCCCCCCCCCCC)[C@H](O)C[C@@]2(C)[C@@H]1CCc1ccoc1`, for which the results for the inhibition of growth at 25 µM with Leishmania infantum [1] and with Trypanosoma cruzi [3] were 0% and 31.8%, respectively. Also, the inhibition of growth at 10 µM in the data set on Trypanosoma cruzi [4] was determined as 2.06%.
`C=C1CC[C@@H]2[C@H](COC(=O)CCCC)[C@H](O)[C@H](O)C[C@@]2(C)[C@@H]1CCc1ccoc1`: the inhibition of growth at 25 µM in the data set on Leishmania infantum [1] was found to be 94.1%; with Trypanosoma cruzi [3] it was 93.5%. In data set [2], this compound showed a CC50 at 48 h of 19.3 µM. Also, in the data set on Trypanosoma cruzi [4], the inhibition of growth at 10 µM worked out at 99.1%. Also, the IC50 with Trypanosoma cruzi [5] was 8500 nM.
For `C=C1CC[C@@H]2[C@H](COC(=O)CCCCCCC)[C@H](OC(=O)CCCCCCC)[C@H](O)C[C@@]2(C)[C@@H]1CCc1ccoc1`, the inhibition of growth at 25 µM with Leishmania infantum [1] came to 16.4%; in the data set with Trypanosoma cruzi [3] it was 27.4%. Besides, in the data set on Trypanosoma cruzi [4], the inhibition of growth at 10 µM was determined as 9.79%.
With `C=C1CC[C@@H]2[C@H](COC(=O)CCCCCCC)[C@H](O)[C@H](O)C[C@@]2(C)[C@@H]1CCc1ccoc1`, the inhibition of growth at 25 µM with Leishmania infantum [1] came out at 57.1%; in the data set on Trypanosoma cruzi [3], 99.5%. For the same compound, in data set [2], half-maximal cytotoxicity (CC50 at 48 h) was put at 18.1 µM. Also, the inhibition of growth at 10 µM in the data set on Trypanosoma cruzi [4] was 100%. For the same compound, the IC50 with Trypanosoma cruzi [5] came to 7030 nM.
Take `O=C(Cn1ccnc1[N+](=O)[O-])NCc1ccccc1` [BENZNIDAZOLE]: the CC50 at 48 h in data set [2] was over 384 µM. Besides, in the data set on Trypanosoma cruzi [5], the IC50 came out at 940 nM.
In the case of MEGLUMINE ANTIMONATE, in the data set with Leishmania infantum [6], the IC50 amounted to 20 µM.
